The record followed here is ChEMBL document CHEMBL3286350, “Aplysinellamides A-C, bromotyrosine-derived metabolites from an Australian Aplysinella sp. marine sponge” (2014).

The source made the active and inactive calls. The calls are words filed in the database; no cut-off is given here.

One assay relates to CCF-STTG1. Description: Induction of apolipoprotein E secretion from human CCF-STTG1 cells at 30 uM after 96 hrs by ELISA relative to control. Format: functional. In outline:
(§1)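 Human CCF-STTG1 astrocytoma cells were incubated with test compounds at concentrations of up to 40 μM for 96 h, and apolipoprotein E secretion was then measured. The assay was also applied to fractions.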
Background: In an ELISA, binding on a coated surface is turned into a signal by an enzyme label.
Take `CN(C)CCCOc1c(Br)cc(CCN(C)C)cc1Br` [APLYSAMINE]: the “fold change (FC)” value worked out at 2.

In the next assay the test system is CCF-STTG1. Description: Induction of apolipoprotein E secretion from human CCF-STTG1 cells up to 40 uM after 96 hrs by ELISA. The assay is classed as functional, cell-based. An outline of the steps: as §1
`CN(C)CCCOc1c(Br)cc(CC[N+](C)(C)O)cc1Br`: the result was inactive.

For `COc1c(Br)cc(/C=C/C(=O)NCCCC[C@@H](N)C(=O)O)cc1Br`, the result was inactive.

As for `COc1ccc(CC(C(=O)O)[N+](C)(C)C)cc1Br` (stereo not given), the outcome was inactive.

Regarding `COc1ccc(C[C@H](N)C(=O)NCCc2cc(Br)c(OCCCN(C)C)c(Br)c2)cc1Br`, the result was inactive.

For the molecule `CNCCc1cc(Br)c(OCCCN(C)C)c(Br)c1`, the result was inactive.

Regarding `COc1ccc(/C=C/C(=O)NCCCCC(=O)O)cc1Br`, the result was inactive.

Turning to `CN(C)CCc1cc(Br)c(O)c(Br)c1`, the result was inactive.

Consider `COc1ccc(/C=C/C(=O)NCCCC[C@@H](N)C(=O)O)cc1Br`, for which the result was inactive.

For `COc1c(Br)cc(C(=O)O)cc1Br`, the outcome was inactive.
